Measured values published in ChEMBL document CHEMBL1147685, “Synthesis and SAR of 1,9-dihydro-9-hydroxypyrazolo[3,4-b]quinolin-4-ones as novel, selective c-Jun N-terminal kinase inhibitors” (Bioorg Med Chem Lett, 2006).
pIC50: −log10 of the molar value.

Legend:
[1] = molecular target: Mitogen-activated protein kinase 8 (Homo sapiens, UniProt P45983); experiment: Inhibition of JNK1
[2] = molecular target: c-Jun N-terminal kinase, JNK (Homo sapiens, UniProt P45983+P53779+P45984); experiment: Inhibition of TNF-alpha-stimulated cJun phosphorylation in HepG2 cells; format: functional, cell-based
Method in brief: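 Cell-based ELISA in HepG2 cells detecting phospho-c-Jun after TNFa stimulation. Inhibition of c-Jun phosphorylation read out and expressed as IC50.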

MAP kinase p38 = MAP kinase p38 (Homo sapiens, UniProt O15264+Q15759+Q16539+P53778); experiment: Inhibition of p38; format: protein assay
[3] = molecular target: Mitogen-activated protein kinase 1 (Homo sapiens, UniProt P28482); experiment: Inhibition of ERK2
Chain of Mitogen-activated protein kinase 1 (P28482 whole entry): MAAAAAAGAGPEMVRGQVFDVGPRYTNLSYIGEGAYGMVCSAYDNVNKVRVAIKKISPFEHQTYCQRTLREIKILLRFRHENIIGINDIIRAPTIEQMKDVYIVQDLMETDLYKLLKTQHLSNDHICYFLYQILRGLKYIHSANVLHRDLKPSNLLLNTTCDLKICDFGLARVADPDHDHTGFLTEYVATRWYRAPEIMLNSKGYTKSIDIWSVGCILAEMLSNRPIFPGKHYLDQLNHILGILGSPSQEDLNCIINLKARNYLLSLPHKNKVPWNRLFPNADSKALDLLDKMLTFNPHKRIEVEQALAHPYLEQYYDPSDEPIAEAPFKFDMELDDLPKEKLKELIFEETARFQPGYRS

[4] = molecular target: Mitogen-activated protein kinase 9 (Homo sapiens, UniProt P45984); experiment: Inhibition of JNK2
Chain of Mitogen-activated protein kinase 9 (P45984 whole entry): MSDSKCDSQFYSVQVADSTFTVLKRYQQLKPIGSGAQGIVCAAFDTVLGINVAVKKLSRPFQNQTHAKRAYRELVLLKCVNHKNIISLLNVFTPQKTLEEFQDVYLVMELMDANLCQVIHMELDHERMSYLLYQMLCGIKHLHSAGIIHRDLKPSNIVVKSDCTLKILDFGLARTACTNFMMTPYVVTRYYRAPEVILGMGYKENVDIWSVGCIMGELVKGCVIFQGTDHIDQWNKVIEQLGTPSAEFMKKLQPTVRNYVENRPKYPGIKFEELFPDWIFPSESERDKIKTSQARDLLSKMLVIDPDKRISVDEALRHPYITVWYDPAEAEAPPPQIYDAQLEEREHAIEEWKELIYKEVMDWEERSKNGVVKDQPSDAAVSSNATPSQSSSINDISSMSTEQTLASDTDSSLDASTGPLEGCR

[5] = Stability in human liver microsome after 30 mins; format: ADME; conditions: liver microsomes, read-out: Stability
Method in brief: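 Parent compound incubated with human liver microsomes for 30 min. Percentage of parent recovered afterwards was measured.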

Chain of Mitogen-activated protein kinase 8 (P45983 whole entry): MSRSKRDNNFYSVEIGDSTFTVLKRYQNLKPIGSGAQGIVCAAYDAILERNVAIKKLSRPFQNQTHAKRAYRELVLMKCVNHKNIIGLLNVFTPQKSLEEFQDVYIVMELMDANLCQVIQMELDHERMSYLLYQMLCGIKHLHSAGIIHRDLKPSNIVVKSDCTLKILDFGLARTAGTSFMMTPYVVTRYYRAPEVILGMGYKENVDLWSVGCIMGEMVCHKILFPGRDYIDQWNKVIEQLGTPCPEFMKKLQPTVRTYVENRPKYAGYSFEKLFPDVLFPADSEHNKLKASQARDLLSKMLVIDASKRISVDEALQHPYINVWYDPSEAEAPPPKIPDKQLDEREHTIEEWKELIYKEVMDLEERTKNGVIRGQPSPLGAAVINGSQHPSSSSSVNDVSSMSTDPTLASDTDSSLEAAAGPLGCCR

| SMILES | pIC50 [1] | IC50 [2] | other results |
| --- | --- | --- | --- |
| Cc1nn(C)c2nc3ccc(Cl)cc3c(O)c12 | < 5.00 | – | – |
| Cn1nc(CCC(=O)O)c2c(=O)c3cc(Cl)ccc3n(O)c21 | < 5.00 | – | – |
| Cn1nc(CCCC(=O)O)c2c(=O)c3cc(Cl)ccc3n(O)c21 | 5.56 | > 30 µM | – |
| CNC(=O)Cn1nc(C)c2c(=O)c3cc(Cl)ccc3n(O)c21 | 5.06 | > 30 µM | – |
| Cc1nn(CCO)c2c1c(=O)c1cc(Cl)ccc1n2O | 5.12 | > 30 µM | – |
| Cn1nc(C(F)(F)F)c2c(=O)c3cc(Cl)c(Cl)cc3n(O)c21 | 5.29 | > 30 µM | – |
| Cn1nc(CCN)c2c(=O)c3cc(Cl)ccc3n(O)c21 | 5.55 | > 30 µM | – |
| Cc1nn(C)c2c1c(=O)c1ccccc1n2O | < 5.00 | – | – |
| Cn1nc(C(C)(C)C)c2c(=O)c3cc(Cl)ccc3n(O)c21 | < 5.00 | – | – |
| COc1cc(Cl)cc2c(=O)c3c(C(F)(F)F)nn(C)c3n(O)c12 | < 5.00 | – | – |
| CCc1nn(C)c2c1c(=O)c1cc(Cl)ccc1n2O | 6.02 | 32 µM | – |
| Cc1nn(C)c2c1c(=O)c1cc(Cl)ccc1n2O | – | > 30 µM | IC50 (MAP kinase p38): > 50 µM; pIC50 [3]: < 4.30; pIC50 [4]: 5.51; remaining at 0.5 h [5]: 100% |
| CCNC(=O)NCCCc1nn(C)c2c1c(=O)c1cc(Cl)ccc1n2O | 6.30 | > 30 µM | – |
| Cn1c2[n+]([O-])c3ccc(Cl)cc3c(=O)c-2c2n1C(=O)NCC2 | 6.54 | 0.85 µM | – |
| CN(C)c1cc2c(cc1Cl)c(=O)c1c(C(F)(F)F)nn(C)c1n2O | < 5.00 | – | – |
| CCOC(=O)Cn1nc(C)c2c(=O)c3cc(Cl)ccc3n(O)c21 | 5.12 | > 30 µM | – |
| Cc1nn(C)c2c1c(=O)c1cc(Cl)ccc1n2OCc1ccccc1 | < 5.00 | – | – |
| Cc1nn(CC(=O)O)c2c1c(=O)c1cc(Cl)ccc1n2O | 5.36 | > 30 µM | – |

| SMILES | pIC50 [1] | IC50 [2] | other results |
| --- | --- | --- | --- |
| CCOn1c2ccc(Cl)cc2c(=O)c2c(C)nn(C)c21 | 5.56 | 10.6 µM | – |
| CC(C)c1nn(C)c2c1c(=O)c1cc(Cl)ccc1n2O | 5.58 | > 30 µM | – |
| Cc1nn(C)c2c1c(=O)c1cc(-c3cc[nH]n3)ccc1n2O | < 5.00 | – | – |
| Cc1nn(C)c2c1c(=O)c1cc(Cl)ccc1n2OC(C)C | < 5.00 | – | – |
| Cc1nn(C)c2c1c(=O)c1cc(-c3ccccc3)ccc1n2O | < 5.00 | – | – |
| COn1c2ccc(Cl)cc2c(=O)c2c(C)nn(C)c21 | 5.34 | 19.4 µM | – |
| Cc1nn(C)c2c1c(=O)c1cc(Cl)ccc1n2OC1CCCC1 | < 5.00 | – | – |
| CCCCc1nn(C)c2c1c(=O)c1cc(Cl)ccc1n2O | 6.28 | > 30 µM | – |
| CCOC(=O)NCCc1nn(C)c2c1c(=O)c1cc(Cl)ccc1n2O | 6.37 | > 30 µM | – |
| COC(=O)c1nn(C)c2c1c(=O)c1cc(Cl)ccc1n2O | < 5.00 | – | – |
| Cn1nc(-c2ccc(N)cc2)c2c(=O)c3cc(Cl)ccc3n(O)c21 | < 5.00 | – | – |
| COCCc1nn(C)c2c1c(=O)c1cc(Cl)ccc1n2O | 5.62 | 14.7 µM | – |
| Cn1nc(C(F)(F)F)c2c(=O)c3c(Cl)c(Cl)ccc3n(O)c21 | < 5.00 | – | – |
| CCCc1nn(C)c2c1c(=O)c1cc(Cl)ccc1n2O | 5.88 | 26.6 µM | – |
| Cc1nn(C)c2c1c(=O)c1cc(Br)ccc1n2O | 6.04 | > 30 µM | – |
| CC(=O)NCCc1nn(C)c2c1c(=O)c1cc(Cl)ccc1n2O | 6.11 | > 30 µM | – |
| CNC(=O)CCCc1nn(C)c2c1c(=O)c1cc(Cl)ccc1n2O | 6.12 | > 30 µM | – |
| CCn1nc(C)c2c(=O)c3cc(Cl)ccc3n(O)c21 | 5.38 | > 30 µM | – |
